Experimental data from ChEMBL document CHEMBL1141512, “Arylsulfonamide CB2 receptor agonists: SAR and optimization of CB2 selectivity” (Bioorg Med Chem Lett, 2008).

Experiments:
[1] = molecular target: T1, Cannabinoid receptor 2 (Homo sapiens, UniProt P34972); assay: Agonist activity at human CB2 receptor expressed in CHO cells assessed as inhibition of forskolin-stimulated cAMP level relative to CP-55940; format: functional, cell-based; design: Activity: scale not given: the % may be the effect or the level left
In short: (§1)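 CHO cells stably expressing human CB2 or CB1 were seeded at 5000 cells/well and grown overnight at 37 °C. Compounds were added in stimulation buffer (1 mM IBMX, 0.25% BSA, 10 µM forskolin) for 30 min at 37 °C. cAMP was measured in lysates with a cAMP kit; 100% = forskolin-stimulated cAMP versus level with 200 nM CP-55940. EC50 came from a four-parameter logistic fit; efficacy is relative to CP-55940. Each run was triplicate, at least three times.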

[2] = species: Homo sapiens; assay: Selectivity for human CB2 receptor over human CB1 receptor by cAMP assay; in short: as §1
[3] = molecular target: T1, Cannabinoid receptor 2; assay: Agonist activity at human CB2 receptor expressed in CHO cells assessed as inhibition of forskolin-stimulated cAMP level; format: functional, cell-based
In short: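 CHO cells expressing human CB2, 5000 cells/well, incubated overnight at 37 °C. Compounds given in stimulation buffer with 1 mM IBMX, 0.25% BSA and 10 µM forskolin for 30 min at 37 °C. Cells lysed and cAMP read by enzyme-fragment kit. Forskolin-stimulated cAMP versus cAMP with 200 nM CP-55940 defines 100%. EC50 from four-parameter logistic fit. Triplicate, at least three runs.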

[4] = molecular target: T1, Cannabinoid receptor 2; assay: Displacement of [3H]CP-55940 from human CB2 receptor expressed in HEK cells; format: cell-based, HEK293
In short: (§2)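 SPA binding with HEK membranes expressing human CB1 (2.5 µg/well) or CB2 (2 µg/well) on poly-L-lysine beads. Buffer: 50 mM Tris pH 7.5, 2.5 mM EDTA, 5 mM MgCl2, 0.8% fatty-acid-free BSA. Compounds at 1e-5 to 1e-10 M. [3H]-CP-55940 final 2.5 nM (CB1) or 4 nM (CB2). IC50 from four-parameter logistic fit, converted to Ki by Cheng-Prusoff.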

[5] = molecular target: Cannabinoid receptor 1 (Homo sapiens, UniProt P21554); assay: Displacement of [3H]CP-55940 from human CB1 receptor expressed in HEK cells; format: cell-based, HEK293; in short: as §2
Chain of Cannabinoid receptor 1 (P21554 whole entry): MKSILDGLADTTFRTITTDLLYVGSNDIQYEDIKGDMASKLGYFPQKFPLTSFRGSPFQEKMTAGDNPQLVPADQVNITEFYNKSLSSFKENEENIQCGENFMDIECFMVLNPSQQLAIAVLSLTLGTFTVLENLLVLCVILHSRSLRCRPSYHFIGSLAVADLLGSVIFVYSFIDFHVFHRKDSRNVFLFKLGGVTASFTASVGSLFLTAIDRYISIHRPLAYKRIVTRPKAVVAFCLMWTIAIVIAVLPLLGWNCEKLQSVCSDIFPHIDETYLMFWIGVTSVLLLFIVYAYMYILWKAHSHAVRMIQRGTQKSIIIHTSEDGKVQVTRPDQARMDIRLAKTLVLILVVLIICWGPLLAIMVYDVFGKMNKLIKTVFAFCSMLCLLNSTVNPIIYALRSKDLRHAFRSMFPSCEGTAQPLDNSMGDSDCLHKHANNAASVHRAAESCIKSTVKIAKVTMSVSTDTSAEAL

T1 sequence (P34972 whole entry): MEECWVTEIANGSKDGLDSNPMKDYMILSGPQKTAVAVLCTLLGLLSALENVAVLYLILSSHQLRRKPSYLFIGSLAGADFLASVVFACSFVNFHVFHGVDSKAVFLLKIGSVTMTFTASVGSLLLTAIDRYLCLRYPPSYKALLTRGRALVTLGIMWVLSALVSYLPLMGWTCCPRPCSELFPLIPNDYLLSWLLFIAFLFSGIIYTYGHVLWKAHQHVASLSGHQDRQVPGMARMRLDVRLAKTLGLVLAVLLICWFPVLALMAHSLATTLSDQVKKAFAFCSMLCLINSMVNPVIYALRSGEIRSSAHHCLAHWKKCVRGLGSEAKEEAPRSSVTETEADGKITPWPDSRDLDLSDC

Structure (SMILES)	Activity [1] [%]	Selectivity ratio [2]	EC50 [3] [nM]	Ki [4] [nM]	Ki [5] [nM]	Emax [1] [%]
Cc1ccc(C(=O)Nc2cccc(Cl)c2)cc1S(=O)(=O)N1CCCCC1	80	31	27			
Cc1ccc(C(=O)N2CCCC3CCCCC32)cc1S(=O)(=O)N1CCCCC1 (stereo not drawn)	82	94	6			
Cc1ccc(C(=O)N2CCC3CCCCC3C2)cc1S(=O)(=O)N1CCN(C(C)C)CC1 (stereo not drawn)	45		588			
Cc1ccc(C(=O)N(C)C2CCCCC2)cc1S(=O)(=O)N1CCCCC1	86	38	119			
CC(C)c1ccc(C(=O)N2CCC3CCCCC3C2)cc1S(=O)(=O)N1CCCC1 (stereo not drawn)	101	2860	0.4			
Cc1ccc(C(=O)Nc2nccc3ccccc23)cc1S(=O)(=O)N1CCCCC1	98	25	1			
O=C(c1ccc(C2CCCCC2)c(S(=O)(=O)N2CCCC2)c1)N1CCC2CCCCC2C1 (stereo not drawn)			> 20000			
Cc1ccccc1NC(=O)c1ccc(C)c(S(=O)(=O)N2CCCCC2)c1	76	1.5	154			
Cc1ccc(C(=O)N2CCC3CCCCC3C2)cc1S(=O)(=O)NC(C)C (stereo not drawn)	101	0.1	2280			
Cc1ccc(C(=O)Oc2cccc3cccnc23)cc1S(=O)(=O)N1CCCCC1	99	1	< 1	4	3	
Cc1ccc(C(=O)N2CCC3CCCCC3C2)cc1S(=O)(=O)N1CCSCC1 (stereo not drawn)	90	3250	1			
Cc1ccc(C(=O)N2CC[C@@H]3CCCC[C@H]3C2)cc1S(=O)(=O)N1CCCCC1 (relative stereo)	93	6890	1			
Cc1ccc(C(=O)N2CCC3CCCCC3C2)cc1S(=O)(=O)NCC(C)C (stereo not drawn)	96	939	14			
Cc1ccc(C(=O)Nc2ccccc2S(C)(=O)=O)cc1S(=O)(=O)N1CCCCC1	96	66	6			
O=C(NC1CCCCC1)c1ccc(Cl)c(S(=O)(=O)N2CCCC2)c1	74	85	3			
Cc1ccc(C(=O)N2CCC3CCCCC3C2)cc1S(=O)(=O)N1CCS(=O)(=O)CC1 (stereo not drawn)	99	7740	2			
Cc1ccc(C(=O)N[C@H](C)C2CCCCC2)cc1S(=O)(=O)N1CCCCC1	85	45	18			
Cc1ccc(C(=O)Nc2ccccc2C(F)(F)F)cc1S(=O)(=O)N1CCCCC1	92	96	2			
Cc1ccc(C(=O)N[C@@H](C)C2CCCCC2)cc1S(=O)(=O)N1CCCCC1	73	2	5			
Cc1ccc(C(=O)Nc2ccc3ccccc3n2)cc1S(=O)(=O)N1CCCCC1	45		195			
COc1ccccc1NC(=O)c1ccc(C)c(S(=O)(=O)N2CCCCC2)c1	91	9	21			
Cc1ccc(C(=O)N2CCC3CCCCC3C2)cc1S(=O)(=O)Nc1ccccc1 (stereo not drawn)			> 20000			

Structure (SMILES)	Activity [1] [%]	Selectivity ratio [2]	EC50 [3] [nM]	Ki [4] [nM]	Ki [5] [nM]	Emax [1] [%]
Cc1ccc(C(=O)N2CCCCC2)cc1S(=O)(=O)N1CCCCC1		> 240	82			85
Cc1ccc(C(=O)Nc2ccccc2Cl)cc1S(=O)(=O)N1CCCCC1	89	13	5			
Cc1ccc(C(=O)N2CCC3CCCCC3C2)cc1S(=O)(=O)N1CCCCC1 (stereo not drawn)	95	4330	1.5			
O=C(NCC1CCOCC1)c1cnc(Nc2ccc(Cl)cc2Cl)nc1C(F)(F)F	95	> 470				
Cc1ccc(C(=O)N2CCC3CCCCC3C2)cc1S(=O)(=O)N1CCC1 (stereo not drawn)	94	> 1500	13			
Cc1ccc(C(=O)NC2CCCCC2)cc1S(=O)(=O)N1CCCC1	81	181	21			
Cc1ccc(C(=O)Nc2ccc(Cl)cc2)cc1S(=O)(=O)N1CCCCC1	117		14100			
Cc1ccc(C(=O)Nc2ccccc2)cc1S(=O)(=O)N1CCCCC1	74	6	139			
O=C(c1ccc(Cl)c(S(=O)(=O)N2CCCC2)c1)N1CCC2CCCCC2C1 (stereo not drawn)	93	520	4			
Cc1ccc(C(=O)N2CCC3CCCCC3C2)cc1S(=O)(=O)N1CCCCCC1 (stereo not drawn)	100	3280	2			
COc1ccc2c(c1)c(CCN1CCOCC1)c(C)n2C(=O)c1cccc(Cl)c1Cl	44		0.65			
Cc1ccc(C(=O)N2CCC3CCCCC3C2)cc1S(=O)(=O)N1CCC(O)CC1 (stereo not drawn)	86	37	215			
O=C(NC1CCCCC1)c1cccc(S(=O)(=O)N2CCCC2)c1			> 20000			
Cc1ccc(C(=O)N(C)c2ccccc2Cl)cc1S(=O)(=O)N1CCCCC1			> 20000			
Cc1ccc(C(=O)N2CCC3CCCCC3C2)cc1S(=O)(=O)N1CCOCC1 (stereo not drawn)	104	2640	5			
Cc1ccc(C(=O)N2CCC3CCCCC3C2)cc1S(=O)(=O)N1CCCC1 (stereo not drawn)	94	2240	4			
Cc1ccc(C(=O)NC2(C)CCCCC2)cc1S(=O)(=O)N1CCCCC1	58		18			
Cc1ccc(C(=O)NC2CCCCC2)cc1S(=O)(=O)N1CCCCC1	86	24	14			
Cc1ccc(C(=O)Nc2cccc3cccnc23)cc1S(=O)(=O)N1CCCCC1	100	7	4			
O=C(c1ccc(Cl)c(S(=O)(=O)N2CCCC2)c1)N1CC[C@@H]2CCCC[C@H]2C1 (relative stereo)	89	3770	3			
CC(C)c1ccc(C(=O)NC2CCCCC2)cc1S(=O)(=O)N1CCCC1	86	60	4			
O=C(c1cccc(S(=O)(=O)N2CCCC2)c1)N1CC[C@@H]2CCCC[C@H]2C1 (relative stereo)			> 20000			
